{"data": "Published values pooled from the literature", "cell line": "A549", "effect on": "cell growth or viability"}
{"SMILES": "CCOC(=O)/C=C1\\S/C(=N\\C(=O)c2ccc3ccccc3c2)N(C2CCCCC2)C1=O", "setting": "48 h", "IC50 [µM]": 13.8}
{"SMILES": "CC1=C(O)C(=O)C=C2C1=CC=C1[C@@]2(C)CC[C@@]2(C)[C@@H]3C[C@](C)(C(=O)OCCCOc4ccccc4)CC[C@]3(C)CC[C@]12C", "test": "MTT", "setting": "48 h", "IC50 [µM]": 5.39}
{"SMILES": "CC(C)(C)NC(=O)NNC(=O)c1ccc(Nc2nccc(-c3ccc(Cl)cc3)n2)cc1", "test": "MTT", "IC50 [µM]": 19.5}
{"SMILES": "CCCc1ccc(OCC(O)CNC/C=C/c2ccccc2OC)cc1 (stereo not drawn)", "test": "CCK-8", "setting": "72 h", "IC50 [µM]": 31.6}
{"SMILES": "COc1c(C)cnc(COc2ccc(NC(=O)Nc3ccc(F)cc3)cc2)c1C", "test": "MTT", "setting": "72 h", "IC50 [µM]": 13.2}
{"SMILES": "COc1ccccc1NCC(O)COc1cccc2[nH]c3ccccc3c12 (stereo not drawn)", "test": "CCK-8", "setting": "72 h", "IC50 [µM]": 86.8}
{"SMILES": "O=C(NC(=S)NCCCNC(=S)NC(=O)c1ccc2ccccc2c1)c1ccc2ccccc2c1", "setting": "48 h", "IC50 [µM]": 2.41}
{"SMILES": "COc1ccc(-c2nc(C(=O)Nc3nnc(-c4cc5ccccc5[nH]4)s3)cc3c2[nH]c2ccccc23)cc1", "test": "MTT", "setting": "72 h", "IC50 [µM]": 2.82}
{"SMILES": "CCC(=O)Nc1cc(Nc2nc(N3CCOCC3)c3sccc3n2)c(OC)cc1N(C)CCN(C)C", "test": "MTT", "IC50 [µM]": "> 50"}
{"SMILES": "CC1=C(O)C(=O)C=C2C1=CC=C1[C@@]2(C)CC[C@@]2(C)[C@@H]3C[C@](C)(C(=O)OCCCn4ccc5ccccc54)CC[C@]3(C)CC[C@]12C", "test": "MTT", "setting": "48 h", "IC50 [µM]": "> 100"}
{"SMILES": "CCC(=O)Nc1cc(Nc2nc(N3CCc4sccc4C3)c3cccnc3n2)c(OC)cc1N(C)C", "test": "MTT", "IC50 [µM]": "> 50"}
{"SMILES": "Cn1c(=O)c2c(ncn2Cc2nnc(SCC(=O)Nc3ccc(Cl)c(Cl)c3)n2-c2ccccc2)n(C)c1=O", "test": "MTT", "IC50 [µM]": 80.6}
{"SMILES": "NNC(=O)c1ccncc1", "test": "MTT", "setting": "72 h", "IC50 [µM]": "> 450"}
{"SMILES": "CC1=C(O)C(=O)C=C2C1=CC=C1[C@@]2(C)CC[C@@]2(C)[C@@H]3C[C@](C)(C(=O)OCCCCCCO)CC[C@]3(C)CC[C@]12C", "test": "MTT", "setting": "48 h", "IC50 [µM]": "> 100"}
{"SMILES": "COc1cc(N(C)CCN(C)C)c(NC(=O)C=C(C)C)cc1Nc1nc(N2CCc3sccc3C2)c2sccc2n1", "test": "MTT", "IC50 [µM]": 27.9}
{"SMILES": "CCOc1cc(OCC)cc(C(=O)O[C@@H]2CN3Cc4c(cc5c(c4OC)OCO5)[C@@]24C=C[C@H](OC)C[C@@H]34)c1", "test": "WST-1", "IC50 [µM]": "> 10"}
{"SMILES": "COc1cccc2c1C(=O)c1c(O)c3c(c(O)c1C2=O)C[C@@](O)(C(=O)CO)C[C@@H]3O[C@H]1C[C@H](N)[C@H](O)[C@H](C)O1", "test": "MTT", "setting": "24 h", "IC50 [µM]": "> 100"}
{"SMILES": "COc1cc2ncnc(Nc3ccc(F)c(Cl)c3)c2cc1NC(=O)N/N=C/CN1CCCCC1", "test": "MTT", "setting": "72 h", "IC50 [µM]": 5.63}
{"SMILES": "COc1c(C)c(OC)c2c(c1C)OC(c1ccccc1)CC2=O (stereo not drawn)", "test": "SRB", "setting": "72 h", "IC50 [µM]": "> 50"}
{"SMILES": "Brc1ccc(Nc2nc(NCc3ccccc3)nc(NCc3ccccc3)n2)cc1", "test": "SRB", "setting": "72 h", "IC50 [µM]": 14.9}
{"SMILES": "Cc1ccc(C)n1-c1ccc(-c2nnco2)cc1", "test": "MTT", "setting": "72 h", "IC50 [µM]": 226}
{"SMILES": "CCC(=O)Nc1cc(Nc2nc(N3CCc4sccc4C3)c3cccnc3n2)c(OC)cc1N1CCC(N(C)C)CC1", "test": "MTT", "IC50 [µM]": 1.25}
{"SMILES": "CCNC(=S)NC(=O)c1ccc2ccccc2c1", "setting": "48 h", "IC50 [µM]": 5.01}
{"SMILES": "O=C(N/N=C/c1cccn1CCCN1CCCC1)Nc1cc2c(Nc3ccc(F)c(Cl)c3)ncnc2cc1O[C@H]1CCOC1", "test": "MTT", "setting": "72 h", "IC50 [µM]": 4.36}
{"SMILES": "COc1ccccc1OCCN1CCOC(COc2cccc3[nH]c4ccccc4c23)C1 (stereo not drawn)", "test": "CCK-8", "setting": "72 h", "IC50 [µM]": "> 100"}
{"SMILES": "O=C(N/N=C/c1cccn1CCCN1CCOCC1)Nc1cc2c(Nc3ccc(F)c(Cl)c3)ncnc2cc1O[C@H]1CCOC1", "test": "MTT", "setting": "72 h", "IC50 [µM]": 5.62}
{"SMILES": "Cc1c(NC(=O)c2ccc(C(C)(C)C)cc2)cccc1-c1cn(C)c(=O)c(Nc2ccc(C(=O)N3CCOCC3)cc2)n1", "IC50 [µM]": "> 10"}
{"SMILES": "CN1CCN(CCCn2cccc2/C=N/NC(=O)Nc2cc3c(Nc4ccc(F)c(Cl)c4)ncnc3cc2O[C@H]2CCOC2)CC1", "test": "MTT", "setting": "72 h", "IC50 [µM]": 4.06}
{"SMILES": "CN1C(=O)/C(=N\\NC(=O)c2cc3ccccc3[nH]2)c2ccccc21", "IC50 [µM]": 4.04}
{"SMILES": "Oc1ncnc2cc(Nc3nc(-c4ccccc4)cs3)ccc12", "test": "MTT", "IC50 [µM]": 24.7}
{"SMILES": "COc1ccc(-c2nn(-c3ccc(S(C)(=O)=O)cc3)cc2C=N/N=c2\\[nH]c(-c3ccc([N+](=O)[O-])cc3)cs2)cc1", "test": "MTT", "setting": "48 h", "IC50 [µM]": 4.03}
{"SMILES": "CN1C(=O)/C(=N\\NC(=O)c2cc3ccccc3[nH]2)c2cc(F)ccc21", "IC50 [µM]": 2.82}
{"SMILES": "COCCCOc1ccnc(COc2ccc(NC(=O)Nc3ccc(OC)cc3)cc2)c1C", "test": "MTT", "setting": "72 h", "IC50 [µM]": 11.4}
{"SMILES": "CCC(=O)Nc1cc(Nc2nc(N3CCc4sccc4C3)c3cccnc3n2)c(OC)cc1N1CCN(CCO)CC1", "test": "MTT", "IC50 [µM]": "> 50"}
{"SMILES": "Oc1ncnc2cc(Nc3nc(-c4ccc(Cl)cc4)cs3)ccc12", "test": "MTT", "IC50 [µM]": 20.8}
{"SMILES": "CC(C)Cc1ccc(-c2nn(-c3ccc(S(C)(=O)=O)cc3)cc2/C=N/N=c2\\[nH]c(-c3ccc(Br)cc3)cs2)cc1", "test": "MTT", "setting": "48 h", "IC50 [µM]": 15.3}
{"SMILES": "COc1cc([C@@H]2c3cc4c(cc3[C@@H](O[C@@H]3O[C@@H]5CO[C@@H](C)O[C@H]5[C@H](O)[C@H]3O)[C@H]3COC(=O)[C@H]23)OCO4)cc(OC)c1O", "test": "MTT", "setting": "48 h", "IC50 [µM]": 11.9}
{"SMILES": "COC(=O)/C=C/C=C/c1ccc2c(c1)OCO2", "test": "SRB", "IC50 [µM]": 162}
{"SMILES": "O=C(CN1C(=O)/C(=C/c2cccc(Br)c2)SC1=S)Nc1ccccc1", "test": "MTT", "IC50 [µM]": 25.5}
{"SMILES": "O=C(NNC(=O)c1ccc(Nc2nccc(-c3ccccn3)n2)cc1)NC1CCCC1", "test": "MTT", "IC50 [µM]": "> 40"}
{"SMILES": "O=C(N/N=C/CN1CCOCC1)Nc1cc2c(Nc3ccc(F)c(Cl)c3)ncnc2cc1O[C@H]1CCOC1", "test": "MTT", "setting": "72 h", "IC50 [µM]": 5.62}
{"SMILES": "COc1ccccc1/C=C/CNCC(O)COc1cccc2c1[nH]c1ccccc12 (stereo not drawn)", "test": "CCK-8", "setting": "72 h", "IC50 [µM]": 11.2}
{"SMILES": "CC(C)=CCC[C@](C)(O)[C@H]1CC[C@]2(C)[C@@H]1[C@H](O)C[C@@H]1[C@@]3(C)CC[C@H](O[C@@H]4O[C@H](CO)[C@@H](O)[C@H](O)[C@H]4O[C@@H]4O[C@H](CO)[C@@H](O)[C@H](O)[C@H]4O)C(C)(C)[C@@H]3CC[C@]12C", "test": "MTT", "setting": "72 h", "IC50 [µM]": "> 100"}
{"SMILES": "C=CC(=O)Nc1cc(Nc2nc(N3CCc4sccc4C3)c3cccnc3n2)c(OC)cc1N1CCC(N(C)C)CC1", "test": "MTT", "IC50 [µM]": 0.393}
{"SMILES": "COCCCOc1ccnc(COc2ccc(NC(=O)Nc3ccc(F)cc3)cc2)c1C", "test": "MTT", "setting": "72 h", "IC50 [µM]": 5.74}
{"SMILES": "Oc1ncnc2cc(Nc3nc(-c4ccc(F)cc4)cs3)ccc12", "test": "MTT", "IC50 [µM]": 19}
{"SMILES": "CCn1c(-c2nnc(NC(=O)c3cc4c([nH]c5ccccc54)c(-c4cc(OC)c(OC)c(OC)c4)n3)s2)cc2ccccc21", "test": "MTT", "setting": "72 h", "IC50 [µM]": 10.9}
{"SMILES": "COc1cc2ncnc(Nc3ccc(F)c(Cl)c3)c2cc1NC(=O)N/N=C/c1cccn1CCN1CCN(C)CC1", "test": "MTT", "setting": "72 h", "IC50 [µM]": 2.34}
{"SMILES": "CCN(CC)C(=S)NC(=O)c1ccc2ccccc2c1", "setting": "48 h", "IC50 [µM]": 4.76}
{"SMILES": "CNC(=O)c1cc(Oc2ccc(NC(=O)Nc3ccc(Cl)c(C(F)(F)F)c3)cc2)ccn1", "test": "MTT", "setting": "24 h", "IC50 [µM]": "> 40"}
{"SMILES": "COc1c(C)cnc(COc2ccc(NC(=O)Nc3cccc(C(F)(F)F)c3)cc2)c1C", "test": "MTT", "setting": "72 h", "IC50 [µM]": 20.2}
{"SMILES": "NNc1nc(NCc2ccccc2)nc(Nc2ccc(Br)cc2)n1", "test": "SRB", "setting": "72 h", "IC50 [µM]": "> 30"}
{"SMILES": "Cc1c(OCC(F)(F)F)ccnc1COc1ccc(NC(=O)Nc2ccc(F)cc2)cc1", "test": "MTT", "setting": "72 h", "IC50 [µM]": 5.37}
{"SMILES": "COc1ccccc1/C=C/CNCC(O)COc1ccc2[nH]c3ccccc3c2c1 (stereo not drawn)", "test": "CCK-8", "setting": "72 h", "IC50 [µM]": 9.1}
{"SMILES": "CCC(=O)Nc1cc(Nc2nc(N3CCc4sccc4C3)c3cccnc3n2)c(OC)cc1N1CCN(C(C)=O)CC1", "test": "MTT", "IC50 [µM]": 7.01}
{"SMILES": "COc1ccc(/C=C2\\SC(=S)N(CC(=O)Nc3ccccc3)C2=O)cc1", "test": "MTT", "IC50 [µM]": 25.7}
{"SMILES": "CN1CCN(CCn2cccc2/C=N/NC(=O)Nc2cc3c(Nc4ccc(F)c(Cl)c4)ncnc3cc2O[C@H]2CCOC2)CC1", "test": "MTT", "setting": "72 h", "IC50 [µM]": 3.02}
